Measured values: ChEMBL document CHEMBL1145253, “Synthesis and evaluation of 3D templates based on a taxane skeleton to circumvent P-glycoprotein-associated multidrug resistance of cancer” (Bioorg Med Chem Lett, 2005)

Tests used:
[1] = test system: KB 3-1; experiment: Inhibitory concentration against human KB-3-1 cells; type: functional, cell-based
Procedure, shortened: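 Cytotoxicity IC50 in two human KB lines: KB-G2, a multidrug-resistant line overexpressing P-glycoprotein (Val-185) and resistant to paclitaxel and vinblastine, and its parental drug-sensitive KB-3-1 line as the control. Both lines came from an outside academic lab.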

[2] = test system: KB-G2; experiment: Inhibitory concentration against KB-G2 cells; conditions: Homo sapiens
[3] = molecular target: ATP-dependent translocase ABCB1 (Homo sapiens, UniProt P08183); experiment: Michaelis-Menten constant for human P-glycoprotein expressed in Sf9 cells
Chain of ATP-dependent translocase ABCB1 (P08183 whole entry): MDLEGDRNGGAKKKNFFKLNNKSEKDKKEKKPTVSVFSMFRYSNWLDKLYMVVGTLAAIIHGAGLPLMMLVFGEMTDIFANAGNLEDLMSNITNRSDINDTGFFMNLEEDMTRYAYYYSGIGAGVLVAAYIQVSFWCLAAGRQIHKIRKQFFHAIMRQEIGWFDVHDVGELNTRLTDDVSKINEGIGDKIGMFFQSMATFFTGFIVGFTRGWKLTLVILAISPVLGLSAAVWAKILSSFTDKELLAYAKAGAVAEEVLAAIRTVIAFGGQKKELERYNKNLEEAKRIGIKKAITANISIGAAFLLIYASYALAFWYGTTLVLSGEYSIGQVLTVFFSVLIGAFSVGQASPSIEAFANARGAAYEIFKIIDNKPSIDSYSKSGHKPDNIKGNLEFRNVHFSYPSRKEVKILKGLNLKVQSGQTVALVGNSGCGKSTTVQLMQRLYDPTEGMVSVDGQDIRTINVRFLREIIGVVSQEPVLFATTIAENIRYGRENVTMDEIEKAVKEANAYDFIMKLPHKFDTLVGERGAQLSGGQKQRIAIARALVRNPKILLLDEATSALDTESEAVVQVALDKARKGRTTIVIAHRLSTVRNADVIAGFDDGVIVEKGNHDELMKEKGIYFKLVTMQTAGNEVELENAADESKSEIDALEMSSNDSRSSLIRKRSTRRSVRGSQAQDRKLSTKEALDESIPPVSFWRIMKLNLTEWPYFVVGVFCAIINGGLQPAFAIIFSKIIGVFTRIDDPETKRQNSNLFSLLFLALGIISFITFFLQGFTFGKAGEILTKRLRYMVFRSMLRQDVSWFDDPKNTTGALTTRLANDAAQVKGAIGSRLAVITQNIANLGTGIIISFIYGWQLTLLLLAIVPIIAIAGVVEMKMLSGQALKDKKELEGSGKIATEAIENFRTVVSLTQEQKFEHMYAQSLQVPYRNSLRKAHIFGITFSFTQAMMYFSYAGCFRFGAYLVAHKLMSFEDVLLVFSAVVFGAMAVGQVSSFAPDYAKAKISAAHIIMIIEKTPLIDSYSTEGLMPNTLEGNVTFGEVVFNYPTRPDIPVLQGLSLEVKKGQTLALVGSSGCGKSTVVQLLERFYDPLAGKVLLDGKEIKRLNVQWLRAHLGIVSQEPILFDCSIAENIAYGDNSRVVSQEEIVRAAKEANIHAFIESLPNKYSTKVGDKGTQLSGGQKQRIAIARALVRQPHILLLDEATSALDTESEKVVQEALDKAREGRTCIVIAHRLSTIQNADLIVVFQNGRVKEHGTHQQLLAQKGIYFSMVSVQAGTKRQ

IC50 [1] | IC50 [2] | Km [3] | Compound
> 50 µM | > 50 µM |  | COCOc1cccc2c1[C@@H]1OC(=O)O[C@]13CCC(C)=C(CO2)C3(C)C
> 50 µM | > 50 µM |  | COCOc1ccc2c(c1)[C@@H]1OC(=O)O[C@]13CCC(C)=C(CO2)C3(C)C
> 50 µM | > 50 µM |  | CC1=C2CC(=O)c3ccccc3[C@@H]3OC(=O)O[C@@]3(CC1)C2(C)C
> 50 µM | > 50 µM |  | CC1=C2COc3ccccc3[C@@H]3OC(=O)O[C@@]3(CC1)C2(C)C
> 50 µM | > 50 µM |  | CC1=C2COCc3ccccc3[C@@H]3OC(=O)O[C@@]3(CC1)C2(C)C
> 50 µM | > 50 µM |  | C=C1C2(C)CC[C@]3(OC(=O)O[C@H]3c3c(OCOC)cccc3C2=O)C1(C)C
> 50 µM | > 50 µM |  | COCOc1ccc2c(c1)[C@@H]1OC(=O)O[C@]13CCC(C)=C(COC2)C3(C)C
> 50 µM | > 50 µM |  | COCOc1ccc2c(c1)[C@@H]1OC(=O)O[C@]13CCC(C)=C(CC2=O)C3(C)C
 |  | 2 µM | COc1ccc(CCN(C)CCCC(C#N)(c2ccc(OC)c(OC)c2)C(C)C)cc1OC (stereo not given)
0.0021 µM | 0.6 µM | 0.7 µM | CC(=O)O[C@H]1C(=O)[C@@]2(C)[C@H]([C@H](OC(=O)c3ccccc3)[C@]3(O)C[C@H](OC(=O)[C@H](O)[C@@H](NC(=O)c4ccccc4)c4ccccc4)C(C)=C1C3(C)C)[C@]1(OC(C)=O)CO[C@@H]1C[C@@H]2O [PACLITAXEL]
